Reference: PMC9361925 (RSC Advances, 2022)

How the values were obtained:
[1] = system: human embryonic kidney (HEK-293, ATCC number CRL-1573) cell line; settings: read-out: IC50 Hek-293; non-cancerous Hek-293 cells; cited from earlier work
SK-Lu-1 cells [2] = assay: Cell cycle analysis by flow cytometry; format: cell-based, human; settings: 24 h
In short: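 Log-phase SK-LU-1 cells (3 × 10^5 per 25 cm2 flask) treated 24 h with test compound at 0.08, 0.16 or 0.32 μM. Controls: DMSO 0.05%, ellipticine 1.3 μM, vincristine 0.4 and 4 μM. Cells were PBS-washed and fixed in ice-cold 70% ethanol at −20 °C for 2 h. They were then treated with RNase A (1 mg mL−1, 37 °C, 15 min), stained with PI for 30 min and analysed by flow cytometry.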

SK-Lu-1 cells [3] = assay: Cell nucleus staining with Hoechst 33342; format: cell-based, human; settings: 0.08 μM, 0.16 μM, and 0.32 μM, 24 h
SK-Lu-1 cells [4] = settings: read-out: IC50 SK-Lu-1; cited from earlier work
[5] = system: caspase-3/7 activation in human lung SK-LU-1 cancer cells; assay: Caspase-3/7 assay; format: cell-based; settings: SK-LU-1 cells, 0.08 μM, 0.16 μM, and 0.32 μM
In short: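 SK-LU-1 cells (2 × 10^5 per well) incubated 5 h at 37 °C, 5% CO2, with test compound at 0.08, 0.16 or 0.32 μM. Controls: ellipticine 1.3 μM, vincristine 4 μM; solvent served as blank. Apo-ONE caspase-3/7 reagent was added, briefly shaken and left at room temperature for 1–18 h. Fluorescence was read at Ex 485/Em 530 nm. Activity = sample RFU minus blank RFU.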

[6] = system: epidermoid carcinoma (KB, ATCC number CCL-17); settings: read-out: IC50 KB; KB cells; cited from earlier work
[7] = system: hepatocellular carcinoma (HepG2, ATCC number HB-8065); settings: read-out: IC50 HepG2; HepG2 cells; cited from earlier work
SK-Lu-1 cells [8] = assay: Annexin V FITC and PI flow cytometry assay for apoptosis; format: cell-based, human; settings: 24 h; for % Necrotic cells: Annexin-V/PI (Q2-1); for % Late apoptosis cells: Annexin-V/PI (Q2-2); for % Early apoptosis cells: Annexin-V/PI (Q2-4); for % Total apoptosis cells: early + late
In short: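 SK-LU-1 cells (3 × 10^5 per 25 cm2 flask; DMEM, 7–10% FBS, penicillin/streptomycin, 37 °C, 5% CO2) exposed 24 h to test compound. Controls: DMSO 0.5%, ellipticine 1.3 μM, vincristine 0.4 and 4 μM. Cells were harvested, washed in cold PBS and resuspended in annexin-binding buffer. They were stained with FITC-annexin V plus PI (100 μg mL−1 working solution) for 15 min at room temperature, then diluted and analysed by flow cytometry.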

[9] = system: breast (MCF7, HTB-22™) cancer cell line; settings: read-out: IC50 MCF7; MCF7 cells; cited from earlier work

SMILES: COc1cccc(C2C3=C(COC3=O)NC3=C2C(=O)c2ccccc2C3=O)c1 (stereo not shown) [5a, 11-(3-Methoxyphenyl)-4,11-dihydrobenzo[g]furo[3,4-b]quinoline-1,5,10(3H)-trione]
- IC50 [1]: 9.35 ± 0.44 µM
- Percentage of cell by phases, % G0/G1 (SK-Lu-1 cells [2]; SK-LU-1, 0.08 μM): 47.91%
- Percentage of cell by phases, % G2/M (SK-Lu-1 cells [2]; SK-LU-1, 0.08 μM): 20.58%
- Percentage of cell by phases, % S (SK-Lu-1 cells [2]; SK-LU-1, 0.08 μM): 30.45%
- Percentage of cell by phases, % G0/G1 (SK-Lu-1 cells [2]; SK-LU-1, 0.16 μM): 0.58%
- Percentage of cell by phases, % G2/M (SK-Lu-1 cells [2]; SK-LU-1, 0.16 μM): 82.17%
- Percentage of cell by phases, % S (SK-Lu-1 cells [2]; SK-LU-1, 0.16 μM): 5.78%
- Percentage of cell by phases, % G0/G1 (SK-Lu-1 cells [2]; SK-LU-1, 0.32 μM): 0.28%
- Percentage of cell by phases, % G2/M (SK-Lu-1 cells [2]; SK-LU-1, 0.32 μM): 84.70%
- Percentage of cell by phases, % S (SK-Lu-1 cells [2]; SK-LU-1, 0.32 μM): 4.05%
- changes in cell morphology (Hoechst staining) (SK-Lu-1 cells [3]): nucleus fragmentation and chromatin condensation
- IC50 (SK-Lu-1 cells [4]): < 0.04 µM
- caspase-3/7 activity as compared to Ellipticine (1.3 μM) [5]: 4-5 fold
- IC50 [6]: 1.23 ± 0.01 µM
- IC50 [7]: 0.46 ± 0.01 µM
- % Necrotic cells (SK-Lu-1 cells [8]; SK-LU-1, 0.08 μM): 0.59%
- % Late apoptosis cells (SK-Lu-1 cells [8]; SK-LU-1, 0.08 μM): 0.82%
- % Early apoptosis cells (SK-Lu-1 cells [8]; SK-LU-1, 0.08 μM): 1.30%
- % Total apoptosis cells (SK-Lu-1 cells [8]; SK-LU-1, 0.08 μM): 2.12%
- % Necrotic cells (SK-Lu-1 cells [8]; SK-LU-1, 0.16 μM): 2.64%
- % Late apoptosis cells (SK-Lu-1 cells [8]; SK-LU-1, 0.16 μM): 2.40%
- % Early apoptosis cells (SK-Lu-1 cells [8]; SK-LU-1, 0.16 μM): 7.23%
- % Total apoptosis cells (SK-Lu-1 cells [8]; SK-LU-1, 0.16 μM): 9.63%
- % Necrotic cells (SK-Lu-1 cells [8]; SK-LU-1, 0.32 μM): 4.68%
- % Late apoptosis cells (SK-Lu-1 cells [8]; SK-LU-1, 0.32 μM): 4.25%
- % Early apoptosis cells (SK-Lu-1 cells [8]; SK-LU-1, 0.32 μM): 11.59%
- % Total apoptosis cells (SK-Lu-1 cells [8]; SK-LU-1, 0.32 μM): 15.84%
- IC50 [9]: > 2.5 µM
